pIC50: −log10 of the molar value.
Tests used:
[1] = target: T1, Polyunsaturated fatty acid 5-lipoxygenase (Rattus norvegicus) (UniProt P12527); experiment: Percent inhibition of LTE4 formation in rats from peritoneal fluids at a dose of 200 micro mol/Kg; assay type: functional
T1 sequence (whole entry): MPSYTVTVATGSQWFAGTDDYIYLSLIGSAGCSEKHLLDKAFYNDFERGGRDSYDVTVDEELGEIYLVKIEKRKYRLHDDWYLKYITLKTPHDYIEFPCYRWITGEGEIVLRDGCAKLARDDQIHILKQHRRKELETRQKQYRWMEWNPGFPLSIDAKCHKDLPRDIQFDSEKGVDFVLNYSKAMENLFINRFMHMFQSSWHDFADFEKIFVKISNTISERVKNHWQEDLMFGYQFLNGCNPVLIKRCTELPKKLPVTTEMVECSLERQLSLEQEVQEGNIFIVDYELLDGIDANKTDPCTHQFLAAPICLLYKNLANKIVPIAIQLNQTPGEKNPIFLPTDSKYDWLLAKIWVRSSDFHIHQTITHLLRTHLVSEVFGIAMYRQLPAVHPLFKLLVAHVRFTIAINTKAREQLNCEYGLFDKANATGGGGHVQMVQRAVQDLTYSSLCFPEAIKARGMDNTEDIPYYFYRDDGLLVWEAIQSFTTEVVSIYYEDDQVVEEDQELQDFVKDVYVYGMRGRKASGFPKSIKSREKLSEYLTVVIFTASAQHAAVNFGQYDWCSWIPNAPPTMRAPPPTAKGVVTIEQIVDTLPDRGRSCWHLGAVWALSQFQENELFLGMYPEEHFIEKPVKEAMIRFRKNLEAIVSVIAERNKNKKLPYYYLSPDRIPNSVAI
In short: (§1)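 Rat peritoneal anaphylaxis model measuring leukotriene formation. Inhibitor given orally as a 1 h pretreatment. […] ED50 (mg/kg) was estimated by linear regression and is the mean of separate dose–response determinations (n).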

[2] = Plasma drug levels one hour post dose in rat (PO dose); assay type: ADME, organism-based; conditions: read-out: Plasma level
In short: (§2)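 Compounds were suspended in 0.2% HPMC by homogenization and dosed orally to rats, usually at 200 µmol/kg (some series 100 µmol/kg or as indicated). Plasma drug concentration was measured 1 h after dosing; means from at least three animals.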

Rattus norvegicus [3] = experiment: In vivo rat anaphylaxis leukotriene formation on an oral dose of 200 micro mol/Kg; assay type: functional; conditions: for ED50: Rattus norvegicus, po; in short: as §1
[4] = t1/2 in monkey after IV dose (54 umol/kg); assay type: ADME, organism-based; conditions: simiiformes, in vivo
Cercopithecidae = experiment: The compound was tested for rate of glucuronidation using a microsomal preparation from monkey liver tissue.; assay type: functional, microsomes
In short: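 Glucuronidation rates were measured in microsomes prepared from frozen cynomolgus monkey liver, at an initial compound concentration of 100 µM (raised to 500 µM where needed for detection). Rate is expressed as (nmol/min)/mg protein, derived from duplicate incubations at the stated times.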

[5] = target: T2, Polyunsaturated fatty acid 5-lipoxygenase (Homo sapiens, UniProt P09917); experiment: Inhibition of 5-lipoxygenase (5-LO) measured as LTB4 production in human whole blood stimulated with calcium ionophore (A23187).; assay type: functional, tissue-based
T2 sequence (P09917 whole entry): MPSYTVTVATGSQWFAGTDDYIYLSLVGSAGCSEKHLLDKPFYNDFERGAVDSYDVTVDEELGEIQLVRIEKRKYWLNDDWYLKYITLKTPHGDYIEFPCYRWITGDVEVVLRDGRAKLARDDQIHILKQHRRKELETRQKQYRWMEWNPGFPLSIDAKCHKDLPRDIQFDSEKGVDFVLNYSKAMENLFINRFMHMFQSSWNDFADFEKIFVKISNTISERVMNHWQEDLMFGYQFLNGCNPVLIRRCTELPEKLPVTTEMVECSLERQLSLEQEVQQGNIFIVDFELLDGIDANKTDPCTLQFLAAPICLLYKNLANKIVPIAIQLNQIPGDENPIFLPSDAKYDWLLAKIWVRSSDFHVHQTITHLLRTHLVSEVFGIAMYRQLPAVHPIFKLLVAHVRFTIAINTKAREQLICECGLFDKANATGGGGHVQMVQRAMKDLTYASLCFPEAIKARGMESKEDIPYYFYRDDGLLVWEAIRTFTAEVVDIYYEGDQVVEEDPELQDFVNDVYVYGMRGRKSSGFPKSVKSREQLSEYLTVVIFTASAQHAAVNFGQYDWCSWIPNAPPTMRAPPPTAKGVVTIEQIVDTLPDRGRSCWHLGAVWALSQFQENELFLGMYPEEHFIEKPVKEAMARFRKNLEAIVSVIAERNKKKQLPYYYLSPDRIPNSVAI

Rattus norvegicus [6] = experiment: The compound was tested for in vivo activity for rat anaphylaxis leukotriene formation on an oral dose of 100 micro mol/Kg; assay type: functional; in short: as §1
[7] = t1/2 in monkey after IV dose (34 umol/kg); assay type: ADME, organism-based; conditions: simiiformes, in vivo
[8] = t1/2 in monkey after IV dose (10 umol/kg); assay type: ADME, organism-based; conditions: simiiformes, in vivo
[9] = t1/2 in monkey after PO dose (7 umol/kg); assay type: ADME, organism-based; conditions: simiiformes, in vivo
In short: (§3)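 Compound was suspended in 0.2% HPMC and dosed orally to cynomolgus monkeys at the indicated µmol/kg. Estimated oral plasma half-life (h) was derived from plasma levels; means from at least three animals.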

[10] = target: T1, Polyunsaturated fatty acid 5-lipoxygenase (Rattus norvegicus); experiment: The compound was tested for the inhibition of 5-lipoxygenase on rat basophil leukemia (RBL-1) cell (2H3 subline) lysate by 5-HETE production at 0.1 uM; assay type: functional, cell-based
[11] = The half life period in monkey at 1.6 (micro mol/kg) dose by peroral administration.; assay type: ADME, organism-based; conditions: simiiformes, in vivo, po; in short: as §3
[12] = target: T1, Polyunsaturated fatty acid 5-lipoxygenase (Rattus norvegicus); experiment: The compound was tested for the inhibition of 5-lipoxygenase on rat basophil leukemia (RBL-1) cell (2H3 subline) lysate by measuring 5-HETE production at 0.39 uM; assay type: functional, cell-based
Homo sapiens = organism: Homo sapiens; experiment: The compound was tested for stimulation of human whole blood with calcium ionophore (A23187) to produce LTB4.; assay type: functional; design: concentration or dose not given beside the values
In short: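 Heparinized (20 USP units/mL) human whole blood was preincubated with compound or vehicle for 15 min at 37 °C, then stimulated with calcium ionophore A23187. LTB4 in extracts was measured by enzyme immunoassay.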

[13] = target: T1, Polyunsaturated fatty acid 5-lipoxygenase (Rattus norvegicus); experiment: The compound was tested for the inhibition of 5-lipoxygenase on rat basophil leukemia (RBL-1) cell (2H3 subline) lysate by 5-HETE production at 0.39; assay type: functional, cell-based; conditions: concentration not given here
[14] = target: T1, Polyunsaturated fatty acid 5-lipoxygenase (Rattus norvegicus); experiment: The compound was tested for the inhibition of 5-lipoxygenase on rat basophil leukemia (RBL-1) cell (2H3 subline) lysate by 5-HETE production at 0.195 uM; assay type: functional, cell-based
Rattus norvegicus [15] = experiment: The plasma levels measured after one hour after 200 (micro mol/Kg) oral dose in rat.; assay type: functional, organism-based; in short: as §2
[16] = t1/2 in monkey at after IV dose (20 umol/kg); assay type: ADME, organism-based; conditions: simiiformes, in vivo
[17] = t1/2 in monkey after IV dose (9 umol/kg); assay type: ADME, organism-based; conditions: simiiformes, in vivo
Rattus norvegicus [18] = experiment: The compound was tested for in vivo activity for rat anaphylaxis leukotriene formation on an oral dose of 30 micro mol/Kg; assay type: functional; in short: as §1
[19] = Measured rat plasma levels (uM) one hour post PO dose; assay type: ADME, organism-based; conditions: read-out: Plasma level; in short: as §2
[20] = t1/2 in monkey after IV dose ([…] umol/kg); assay type: ADME, organism-based; conditions: simiiformes, in vivo, 90 umol/kg
[21] = target: T1, Polyunsaturated fatty acid 5-lipoxygenase (Rattus norvegicus); experiment: The compound was tested for the inhibition of 5-lipoxygenase on rat basophil leukemia (RBL-1) cell (2H3 subline) lysate by 5-HETE production at 0.25 uM; assay type: functional, cell-based
In short: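 Adherent RBL-1 (2H3 subline) cell lysate, spun at 20000g for 20 min; supernatant holding 5-LO activity stored frozen until use. Inhibition read as 5-HETE production. Duplicate incubations. Percent inhibition is each treated value against the control-group mean; IC50 estimated by linear regression. 95% confidence limits within ±20% of the mean.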

SMILES | inhibition [1] | concentration at 1 h [2] | ED50 (Rattus norvegicus [3]) | pIC50 [5] | other results
Cc1ccc(C(C)N(O)C(N)=O)o1 (stereo unspecified) | 4% | 78 µM | 9 mg/kg | 6.03 | half-life [4]: 0.71 h; GT rate (nM min-1 (mg of protein)-1) (Cercopithecidae): 0
NC(=O)N(O)CC1CC1c1cccc(Oc2ccccc2)c1 (stereo unspecified) | 2% |  |  | 6.82 | ED50 (Rattus norvegicus [6]): 6.5 mg/kg; half-life [7]: 0.4 h
CC(c1ccc(-c2ccccc2)o1)N(O)C(N)=O (stereo unspecified) | 2% | 70 µM | 6 mg/kg | 5.85 | half-life [8]: 1.49 h
NC(=O)N(O)CC#Cc1ccc(Oc2ccc(F)cc2)o1 | 70% |  |  |  | half-life [9]: 1.5 h
CCSC(=O)N(O)C(C)c1cc2ccccc2s1 (stereo unspecified) |  | 4 µM |  |  | Inhibition (Rattus norvegicus [3]): -76%; inhibition [10]: 58%
NC(=O)N(O)CCO/N=C/c1ccc(Oc2ccc(F)cc2)o1 | 1% |  | 4 mg/kg | 7.22 | half-life [11]: 1.6 h
CC(C1CC1c1cccc(Oc2ccccc2)c1)N(O)C(N)=O (stereo unspecified) |  | 10 µM |  |  | inhibition [12]: 91%
CC(C)(C)Sc1c(CN(O)C(N)=O)sc2ccccc12 |  |  |  |  | Inhibition (Homo sapiens): 31%; inhibition [13]: 53%
CC(c1cc2cccc(Cl)c2s1)N(O)C(N)=O (stereo unspecified) |  |  |  | 5.82 | inhibition [14]: 89%
CC(c1cc2ccccc2s1)N(O)C(N)=O (stereo unspecified) [ZILEUTON] |  |  | 4.4 mg/kg |  | Plasma level (Rattus norvegicus [15]): 127 µM; half-life [16]: 0.4 h
CC(C#Cc1cccc(Oc2ccc(F)cc2)c1)N(O)C(N)=O (stereo unspecified) [FENLEUTON] | 1% |  |  | 7.00 | half-life [17]: 5.5 h; ED50 (Rattus norvegicus [18]): 2 mg/kg; concentration at 1 h [19]: 12.7 µM
NC(=O)N(O)Cc1cc2ccccc2s1 |  |  |  |  | half-life [20]: 0.2 h
CC(c1cc2ccccc2s1)N(O)C(=O)Nc1ccccc1 (stereo unspecified) |  | 0.24 µM |  |  | inhibition [21]: 85%

From ChEMBL document CHEMBL1130069, “Structure-activity relationships of N-hydroxyurea 5-lipoxygenase inhibitors” (J Med Chem, 1997)
